UCH37 inh = inhibitors of human UCH37 deubiquitinase, primary screen, biochemical, Ub-AMC cleavage, fluorescence; inhibition, % (test concentration not listed); actives 0.33% (n = 330,000); purified proteasome/UCH37; AID 588478, 2011;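 active = mean inhibition over replicate wells above about 20%, limit read from the data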;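 also: 0% = compound-free wells with enzyme and 100% = wells lacking proteasome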
Target sequence (Q9Y5K5 whole entry, looked up): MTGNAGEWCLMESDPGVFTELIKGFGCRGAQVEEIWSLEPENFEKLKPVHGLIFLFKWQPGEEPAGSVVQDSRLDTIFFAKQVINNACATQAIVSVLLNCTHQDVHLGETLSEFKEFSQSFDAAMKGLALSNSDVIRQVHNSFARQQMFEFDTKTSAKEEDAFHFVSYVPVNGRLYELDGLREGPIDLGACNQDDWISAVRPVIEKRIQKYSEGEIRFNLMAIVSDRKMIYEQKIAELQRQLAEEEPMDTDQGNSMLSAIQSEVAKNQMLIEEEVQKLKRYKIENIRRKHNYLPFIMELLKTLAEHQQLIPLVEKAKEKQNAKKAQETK
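Signal – fluorescence, ex 355 nm, em 460 nm · System – Proteasome-bound UCH37 · Input – 0.15 nM proteasome as dispensed · Timing – 30 min preincubation with enzyme, 25 min cleavage at room temperature · Read-out basis – percent inhibition of cleavage signal versus uninhibited and no-proteasome wells · Medium – Tris-HCl pH 7.4 with ATP-MgCl2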
UPR CHOP act = activators of apoptotic CHOP UPR arm, primary screen, cell-based, CHO-CHOP luciferase reporter, luminescence, uHTS; UPR activation; percent of tunicamycin response over DMSO baseline; actives 0.34% (n = 330,000); activation, % at 10 µM;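 active = at 10 µM dose, activation of 40% or more, normalized to positive control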;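 also: 100% = tunicamycin at 10 µg/mL and 0% = DMSO alone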
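Test system: CHO-CHOP cells, stable luciferase reporter of PERK-eIF2a-CHOP signalling | Quantity: 500 CHO-CHOP cells per well | Buffer or medium: F12 plus 10% serum | Compound dosing: 10 µM single point, 0.5% DMSO | Schedule: 6 h compound treatment, 37 °C | Signal: Luciferase luminescence | Control set: Tunicamycin high control, DMSO low control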
CHOP inh = inhibitors of CHOP promoter induction, primary screen, cell-based, unfolded protein response, luciferase reporter; CHO-K1 CHOP-promoter luciferase, tunicamycin-induced, 15-18 h; actives 3.8% (n = 220,000); inhibition, % at 10 µM;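 active = compounds that reduced the stress-induced luciferase reporter signal by more than about 70% of percent inhibition, limit read from the data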;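 also: 0% = tunicamycin plus vehicle and 100% = wells without tunicamycin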
XBP1 UPR activ = activators of adaptive XBP1 UPR arm, primary screen, cell-based, CHO-XBP1 luciferase reporter, luminescence, uHTS. actives 0.33% (n = 330,000). IRE1-XBP1 UPR activation; percent of tunicamycin response, DMSO as zero. activation, % at 20 µM;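 active = versus positive control, 20 µM dose yields 30% or more activation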;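 also: 100% = tunicamycin at 10 µg/mL and 0% = DMSO only wells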
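incubation = overnight seeding at 37 °C, 6 h compound treatment at 37 °C | assay system = CHO-XBP1 cells stably carrying IRE1-XBP1-driven luciferase reporter | input = 1000 cells per well | detection = luciferase luminescence | dosing = single point, 20 µM final compound, 1% DMSO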
CTSL1 counter = Fasciola hepatica cathepsin L1 inhibitors, primary screen, counter-screen for PFM18AAP inhibitor project, biochemical, QFRET, fluorogenic peptide substrate. recombinant F. hepatica cathepsin L1, Z-Leu-Arg-MCA fluorescence. inhibition, % at 5.96 µM. actives 0.49% (n = 300,000). AID 1906, 2009;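 active = inhibition above the mean of all tested compounds plus 3 SD, set per screening campaign, cut at about 17% in these data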;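 also: 0% = plate median of test compound wells and 100% = 1 µM Z-Phe-Ala-diazomethylketone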
UCH37 confirm = retest of human UCH37 deubiquitinase inhibitors, confirmation, biochemical, Ub-AMC cleavage rate, fluorescence. shares compounds with UCH37 inh. Proteasome-bound UCH37. inhibition, % at 20 µM. actives 27% (n = 480);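 active = average inhibition over replicates above about 50%, so the earlier screening hit is confirmed, limit read from the data; inactive = the rest, counted as false positives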;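 also: based on cleavage rate fitted by regression over a 30 min kinetic read; 0% = proteasome plus Ub-AMC and 100% = Ub-AMC without proteasome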
Active calls of the source: *. The entries come from a sample that favours hits as a whole.

C(=NNc1nc(N2CCCCC2)nc(N2CCCCC2)n1)c1c[nH]c2ccccc12 was read as UCH37 inh 38.4* and UCH37 confirm -58.9.
Screening CCCC1S/C(=N/N=Cc2cccs2)NC1=O (stereo unspecified) returned UCH37 inh 8.3.
`COc1ccc(NC(=S)Nc2ccc3nsnc3c2)cc1` gave UCH37 inh 40.5*, UPR CHOP act 4.7, CHOP inh 23.2, XBP1 UPR activ -3.1, CTSL1 counter 98.5* and UCH37 confirm 35.9.
For CC(Sc1nnc(-c2cccnc2)n1N)C(=O)NCCC1=CCCCC1 (stereo unspecified) the results were UCH37 inh 62.6*, UPR CHOP act -1.6, XBP1 UPR activ -0.6 and UCH37 confirm 51.8*.
For CC1CCCCC1NC(=O)COC(=O)c1ccc([N+](=O)[O-])o1 (stereo unspecified) the results were UCH37 inh 30.3*, UPR CHOP act 4.0, XBP1 UPR activ 0.8 and UCH37 confirm 1.5.
`CC(=NNC1=NCCN1)c1ccccc1` gave UCH37 inh 4.0.
`CCOC(=O)N1CCN(c2ncnc3c2[nH]c2ccc(OC)cc23)CC1` gave UCH37 inh -99.2, UPR CHOP act 0.4, CHOP inh 27.6, XBP1 UPR activ 0.9 and CTSL1 counter 0.7.
COc1ccc(Cl)cc1NC(=O)CN(C)C(=O)C1CCN(C(=O)Nc2ccccc2)CC1 was read as UCH37 inh 2.8, UPR CHOP act 2.6 and XBP1 UPR activ -4.2.
For CC(=O)OCC(=O)N1N=C(c2ccc3ccccc3c2)CC1c1ccccc1 (stereo unspecified) the results were UCH37 inh -37.3, UPR CHOP act 12.6, CHOP inh -1.8, XBP1 UPR activ 7.3 and CTSL1 counter -5.1.
`CC(=O)c1ccc(NC2=C(N3CCOCC3)C(=O)c3ccccc3C2=O)cc1` gave UCH37 inh 31.6*, UPR CHOP act -1.0, CHOP inh 20.9, XBP1 UPR activ -1.0, CTSL1 counter 35.2* and UCH37 confirm 51.0*.
Screening Cc1ccc(NC(=O)C(OC(=O)c2cc(C)oc2C)c2ccccc2)cc1 (stereo unspecified) returned UCH37 inh -0.1, UPR CHOP act 0.5, CHOP inh 53.5, XBP1 UPR activ -1.9 and CTSL1 counter -16.5.
Screening CC(=NOC(=O)Nc1ccccc1)c1cnn(-c2cc(C(F)(F)F)cc(C)n2)c1C returned UCH37 inh 5.1.
`O=C(COC(=O)c1ccc([N+](=O)[O-])o1)NC1CCCCC1` gave UCH37 inh 25.9*, UPR CHOP act 0.3, XBP1 UPR activ 0.3 and UCH37 confirm 18.6.
N#C/C(=C/c1ccc(N2CCOCC2)o1)C(=O)NC1CCCCC1 was read as UCH37 inh 26.6*, UPR CHOP act 4.0, CHOP inh -24.4, XBP1 UPR activ 3.9, CTSL1 counter 5.4 and UCH37 confirm 19.3.
For CCNC(=O)C(CC(C)C)NC(=O)C(CO)NC(=O)C1CCC(=O)N1 (stereo unspecified) the results were UCH37 inh -0.2, UPR CHOP act 0.8, CHOP inh 3.8, XBP1 UPR activ 0.1 and CTSL1 counter 1.1.
For COc1cc(C(c2nnnn2C2CCCC2)N2CCc3ccccc3C2)ccc1O (stereo unspecified) the results were UCH37 inh 1.8, UPR CHOP act 3.2, CHOP inh -29.5, XBP1 UPR activ -4.1 and CTSL1 counter 4.0.
Screening CNC(=S)NN=Cc1c2ccccc2c(Cl)c2ccccc12 returned UCH37 inh 0.2.
Cc1ccc(NC(=O)c2cc3ccccc3o2)cc1S(=O)(=O)N(C)C was read as UCH37 inh 0.3 and CHOP inh 5.7.
O=[N+]([O-])c1cc([N+](=O)[O-])c2oc(-c3ccccc3)c(Br)c2c1O was read as UCH37 inh 26.7* and UCH37 confirm 71.0*.
Screening O=C(O)c1ccc(NC2=C(N3CCOCC3)C(=O)c3ccccc3C2=O)cc1 returned UCH37 inh 33.8*, UPR CHOP act 0.7, CHOP inh 4.1, XBP1 UPR activ -0.7, CTSL1 counter 33.4* and UCH37 confirm 18.3.
Screening O=C1C(Nc2ccc(O)cc2)=CC(=NS(=O)(=O)c2cccs2)c2ccccc21 returned UCH37 inh 75.4* and UCH37 confirm 41.6.
Screening CC(C)(C)OC(=O)NCc1ccc(CNC(=O)c2[nH]cnc2C(=O)NC2CCN(C(=O)OC(C)(C)C)CC2)cc1 returned UCH37 inh 39.4*, UPR CHOP act 0.6, XBP1 UPR activ -1.9 and UCH37 confirm -15.6.
Screening N#C/C(=C\c1ccc(N2CCOCC2)o1)C(=O)Nc1ccc(O)cc1 returned UCH37 inh 28.6*, UPR CHOP act 6.3, CHOP inh -29.2, XBP1 UPR activ -0.6, CTSL1 counter 5.8 and UCH37 confirm 25.4.
`CCCCCCCCCCCCCCCC[n+]1ccc(C(N)=O)cc1` gave UCH37 inh 68.0*, UPR CHOP act 1.2, CHOP inh 70.4*, XBP1 UPR activ -1.3, CTSL1 counter 5.8 and UCH37 confirm 71.2*.
`COCCCNC(=O)c1c(N)n(-c2cccc(S(N)(=O)=O)c2)c2nc3ccccc3nc12` gave UCH37 inh -263.2, UPR CHOP act -0.8, CHOP inh -4.1, XBP1 UPR activ -1.0 and CTSL1 counter -1.2.
O=C(c1ccccc1)c1coc2ccc(O)c(Cl)c12 was read as UCH37 inh 4.1, UPR CHOP act 1.0, CHOP inh -12.1, XBP1 UPR activ 6.9 and CTSL1 counter 1.0.
Screening Cc1c(/C(O)=C2\C(=O)C(=O)N(CCCN(C)C)C2c2cccs2)cnn1-c1ccccc1 (stereo unspecified) returned UCH37 inh 35.4* and UCH37 confirm 2.3.
Screening CSc1nc(Oc2ccc(Cl)cc2)c2sccc2n1 returned UCH37 inh 36.1*, UPR CHOP act -1.7, CHOP inh 63.8, XBP1 UPR activ 6.9, CTSL1 counter 2.4 and UCH37 confirm 16.3.
For C=CCOc1ccc(C=NNc2ccc(S(=O)(=O)Nc3ccccc3C(=O)O)cc2[N+](=O)[O-])cc1OC the results were UCH37 inh 86.3*, UPR CHOP act 1.5, XBP1 UPR activ -2.6 and UCH37 confirm 83.3*.
For O=C(CSc1nc2ncc(Cl)cc2[nH]1)c1c[nH]c2ccccc12 the results were UCH37 inh 0.5, UPR CHOP act 0.9, CHOP inh 26.0, XBP1 UPR activ 1.4 and CTSL1 counter -3.8.
